The subject of data set [1] is Cavia porcellus. Description: Antigen-induced bronchoconstriction in guinea pigs after iv administration 10 min pre-treatment. The class given is functional. As to conditions: read-out: ID50 (the source's name). The essentials: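 Anesthetized guinea pigs, compound given intravenously, with bronchoconstriction provoked by antigen challenge.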
For data set [2], the species on record is Mus musculus. Description: Reversal of reserpine-induced hypothermia in the mouse. The class given is functional.
For data set [3], the species on record is Mus musculus. Description: Inhibition of lipopolysaccharide (LPS)-induced TNF alpha generation in mouse. In kind it is functional. As to conditions: read-out: ID50 (the source's name). The essentials:
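Human monocytes adoptively transferred into mice, then LPS challenge. Compound dosed orally; human TNFα generation measured. ID50 taken from the mean response of three to eight animals.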

The species entered for a further data set is Oryctolagus cuniculus. Nature of the data set: Stimulation of acid secretion from rabbit parietal glands. In kind it is functional.
For data set [4], the system named is Canis familiaris. Nature of the data set: Emetic effect in dogs by intravenous administration. The conditions noted are these: Canis lupus familiaris. The class given is functional.
The species entered for the next data set is Homo sapiens. Description: (§1) Inhibition of lipopolysaccharide (LPS)-induced TNF alpha release by human monocytes. In kind it is functional.
Another data set concerns the target Phosphodiesterase 4 (Homo sapiens, UniProt P27815+Q08499+Q07343+Q08493). Description: Inhibition activity against human monocyte derived PDE4 catalytic activity (LPDE4). The class given is protein assay.
For data set [5], the species on record is Canis familiaris. Nature of the data set: Emetic effect in dogs. The class given is functional. The conditions noted are these: Canis lupus familiaris.
The subject of data set [6] is Cavia porcellus. Nature of the data set: Antigen-induced bronchoconstriction in guinea pigs after peroral administration 1 hour pre-treatment. The conditions noted are these: po, read-out: ID50 (the source's name). The class given is functional.
The subject of data set [7] is Mus musculus. Description: Reversal of reserpine-induced hypothermia in the mouse on peroral administration. In kind it is functional. As to conditions: po.
Data set [8] is described as follows: as §1. In kind it is functional.
Data set [9] in a line: The value for hypothermia against antigen provocation (po). As to conditions: in vivo.
For data set [10], the species on record is Mus musculus. Description: Reversal of reserpine-induced hypothermia in mouse by peroral dose. In kind it is functional. As to conditions: po.

As to `COc1ccc([C@]2(C#N)CC[C@@H](C(=O)O)CC2)cc1OC1CCCC1` (stereo in doubt; 1) [CILOMILAST], the ED50 in the data set on Cavia porcellus [1] stood at 1.8 mg/kg; in the data set filed under Mus musculus [2] it was 2.3 mg/kg; in the data set listed under Mus musculus [3], 4.9 mg/kg; with Canis familiaris [4] it was 4.6 mg/kg. The EC50 in the data set filed under Oryctolagus cuniculus stood at 800 nM. The same molecule yielded an IC50 in the data set filed under Homo sapiens of 110 nM.
Take `COc1ccc(C2(C(N)=O)CCC(=O)CC2)cc1OC1CCCC1`: the IC50 at Phosphodiesterase 4 is 320 nM. In other words, the sub-micromolar range.
In the case of `COc1ccc(C2(C#N)CCC(=O)CC2)cc1OC1CCCC1`, at Phosphodiesterase 4, the IC50 came to 44 nM.
Molecule `COc1ccc(C2(CF)CCC(=O)CC2)cc1OC1CCCC1` yielded an IC50 against Phosphodiesterase 4 of 1180 nM.
Regarding `COc1ccc([C@@H]2CNC(=O)C2)cc1OC1CCCC1` [(-)-ROLIPRAM], the ED50 in the data set filed under Canis familiaris [5] was 0.04 mg/kg; in the data set with Cavia porcellus [1], 0.2 mg/kg; with Cavia porcellus [6], 2 mg/kg; in the data set with Mus musculus [7] it was 0.2 mg/kg; in the data set listed under Mus musculus [3] it was 5.1 mg/kg. Besides, in the data set listed under Oryctolagus cuniculus, the EC50 came to 4 nM. The molecule further showed a half-inhibitory concentration (IC50) in [8] of 70 nM.
Turning to `COc1ccc(C2CCC(C(=O)O)CC2)cc1OC1CCCC1` (stereo not given), the IC50 against Phosphodiesterase 4 was determined as 1200 nM. This lies in the single-digit micromolar range.
As to `COc1ccc([C@@H]2CC(=O)N(Cc3ccc(N)cc3)C2)cc1OC1CCCC1`, the ED50 in the data set with Cavia porcellus [1] turned out to be 10 mg/kg. Besides, the IC50 at Phosphodiesterase 4 is reported as 195 nM.
For the molecule `COc1ccc(C2CCC(C(=O)O)C2)cc1OC1CCCC1` (stereo not given), the ED50 with Cavia porcellus [1] came to 0.5 mg/kg; in the data set on Cavia porcellus [6], 3 mg/kg; in the data set with Mus musculus [7] it was 0.5 mg/kg. For the same molecule, at Phosphodiesterase 4, the IC50 amounted to 1200 nM. Also, the selectivity ratio in data set [9] was found to be 0.17.
`COc1ccc(C2CC(=O)N(Cc3ccc(N)cc3)C2)cc1OC1CCCC1` (stereo not given): the ED50 in the data set on Cavia porcellus [1] turned out to be 0.5 mg/kg. Further, at Phosphodiesterase 4, the half-inhibitory concentration (IC50) was found to be 52 nM.
On Phosphodiesterase 4, `COc1ccc(C2(C#N)CCC(c3nnn[nH]3)CC2)cc1OC1CCCC1` (stereo not given) gave a half-maximal inhibitory concentration (IC50) of 740 nM.
The same measure, in the same setting: to `COc1ccc(C2CCC(=O)CC2)cc1OC1CCCC1` belongs 120 nM.
Turning to `COc1ccc(C2CCC(=O)C2)cc1OC1CCCC1` (stereo not given), the 50% inhibitory concentration (IC50) against Phosphodiesterase 4 was found to be 500 nM.
Take `C#CC1(c2ccc(OC)c(OC3CCCC3)c2)CCC(=O)CC1`: on Phosphodiesterase 4, the half-inhibitory concentration (IC50) was 80 nM. This IC50 lies about 6.2-fold lower than the previous one.
For the molecule `COc1ccc([C@H]2CNC(=O)C2)cc1OC1CCCC1` [S-ROLIPRAM], the ED50 with Cavia porcellus [1] is 0.2 mg/kg; with Cavia porcellus [6], 2 mg/kg; in the data set filed under Mus musculus [10], > 10 mg/kg.
As to `COc1ccc(C2(CO)CCC(=O)CC2)cc1OC1CCCC1`, the IC50 against Phosphodiesterase 4 was determined as 2500 nM.
In turn, `COc1ccc(C2(C=O)CCC(=O)CC2)cc1OC1CCCC1` yielded a half-inhibitory concentration (IC50) on Phosphodiesterase 4 of 340 nM.

Source of the values: ChEMBL document CHEMBL1131490, “1,4-Cyclohexanecarboxylates: potent and selective inhibitors of phosophodiesterase 4 for the treatment of asthma” (J Med Chem, 1998).
